# Experimental data collected from several papers.
# Compare with care: the assays were run in different laboratories.
# Target: Proto-oncogene tyrosine-protein kinase ROS (ROS1, Homo sapiens, UniProt P08922)
Compound,assay,setting,remaining binding [%]
COc1ncc2cc3ccccc3nc2c1C#N,"cell-free assay, competition with immobilised ligand",5 µM,91
c1cnn2ncc(-c3ccnc(N4CCC45COC5)n3)c2c1,binding,1 µM,100
CNCc1ccccc1-c1csc([C@@H](C)Nc2nc(C)nc3cc(OC)c(OC)cc23)c1,"cell-free assay, competition with immobilised ligand",1 µM,84
FC(F)(F)Oc1cccc(-c2cnc3ccc(-c4ccncc4)nn23)c1,"binding, competition with immobilised ligand",5 µM,81
O=C(Nc1cccnn1)N1CCC(=Cc2cccc(Oc3ccc(C(F)(F)F)cn3)c2)CC1,"cell-free assay, competition with immobilised ligand",1 µM,80
O=C(c1ccc(Nc2ncc(Cl)c(-c3ccc(Cl)s3)n2)cc1)N1CCC(N2CCCC2)CC1,"binding, competition with immobilised ligand",1 µM,37
CN(C)c1ncc(F)c(-c2cnn3ncccc23)n1,binding,1 µM,87
O=C(NCCCC1CCCCC1)c1ccc(CNC(=O)c2cnn(-c3ccccc3)c2C(F)(F)F)cc1,"cell-free assay, competition with immobilised ligand",0.1 µM,100
O=C(Nc1c[nH]nc1C(=O)NC1CCNCC1)c1cc(F)cc(F)c1,"binding, competition with immobilised ligand",1 µM,100
c1cncc(-c2cccc(Nc3nccc(NC4CCCCC4)n3)c2)c1,"binding, competition with immobilised ligand",10 µM,20
CN(CCCC(F)(F)F)c1nccc(-c2cnn3ncccc23)n1,binding,1 µM,79
O=C(NCCCN1CCOCC1)c1ccc(Nc2ncc(Cl)c(-c3ccc(Cl)s3)n2)cc1,"binding, competition with immobilised ligand",1 µM,47
CC1CCCN1c1nccc(-c2cnn3ncccc23)n1 (stereo not shown),binding,1 µM,100
COc1cnc(Nc2cccc(S(N)(=O)=O)c2)nc1N1CCN(c2ccccc2)CC1,"binding, competition with immobilised ligand",1 µM,99
CC(=O)C1=C(C)N(c2cccc(C(F)(F)F)c2)C(=O)N[C@@H]1c1ccc(C#N)nc1,"cell-free assay, competition with immobilised ligand",1 µM,100
O=C(NCCCN1CCOCC1)c1ccc(Nc2nccc(-c3cc4ccccc4s3)n2)cc1,"binding, competition with immobilised ligand",1 µM,53
N[C@H]1CCN(c2nccc(-c3cnn4ncccc34)n2)C1,binding,1 µM,85
O=S(=O)(NC1CCC(c2cc(F)ccc2F)(S(=O)(=O)c2ccc(Cl)cc2)CC1)C(F)(F)F (stereo not shown),"cell-free assay, competition with immobilised ligand",1 µM,100
CN(C)c1nccc(-c2cnc3ncccn23)n1,binding,1 µM,71
CN(C)CC#Cc1ccc(OCCCc2sc(N3CCc4cccc(C(=O)Nc5nc6ccccc6s5)c4C3)nc2C(=O)O)c(F)c1,"cell-free assay, competition with immobilised ligand",1 µM,93
C[C@H]1CCN(c2nccc(-c3cnn4ncccc34)n2)C1,binding,1 µM,91
CNC(=O)[C@@H]1CC[C@@H](n2c(-c3ccc4cnccc4c3)nc3ccc(C(=O)NCc4cccc(C(N)=O)c4)cc32)C1,"binding, competition with immobilised ligand",1 µM,100
